How the values were obtained:
MDA-MB-231 cells = assay: MTT assay, MDA-MB-231; assay type: cell-based; conditions: Homo sapiens, MDA-MB-231, 48 h, read-out: MTT IC50
In short: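 TNBC cells maintained in DMEM with 10% FBS at 37 °C, 5% CO2. About 10 000 cells/well seeded and exposed to test compound at 0.5–80 μM for 48 h, with 0.1% DMSO medium as control. MTT (1 mg mL−1) added for 4 h at 37 °C. Formazan dissolved in DMSO for 30 min at room temperature. Absorbance read at 540 nm.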

[1] = target: T1, rat α2,3-O-sialyltransferase ST3GAL1 (Rattus norvegicus, UniProt Q6H8N0); conditions: cited from earlier work
T1 sequence (Q6H8N0 1-340): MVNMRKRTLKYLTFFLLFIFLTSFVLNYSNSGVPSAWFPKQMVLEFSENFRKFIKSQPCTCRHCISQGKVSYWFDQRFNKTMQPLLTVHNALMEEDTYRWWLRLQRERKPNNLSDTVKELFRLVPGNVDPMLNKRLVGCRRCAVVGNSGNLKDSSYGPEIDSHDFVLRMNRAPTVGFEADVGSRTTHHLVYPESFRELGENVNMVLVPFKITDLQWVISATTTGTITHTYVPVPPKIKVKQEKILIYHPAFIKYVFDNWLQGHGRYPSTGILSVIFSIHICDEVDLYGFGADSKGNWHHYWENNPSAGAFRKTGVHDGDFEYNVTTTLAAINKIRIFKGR

Row | SMILES | IC50 (MDA-MB-231 cells) | ST3GAL1 % Inhibition at 500 μM [1]
1 | c1ccc2c(Cc3c[nH]c4ccccc34)c[nH]c2c1 [3,3′-DIM, 3,3′-diindolylmethane] | 40 to 80 µM | –
2 | C[C@H](CCC(=O)O)[C@H]1CC[C@H]2[C@@H]3CC[C@@H]4C[C@H](O)CC[C@]4(C)[C@H]3CC[C@]12C [LCA, Lithocholic acid] | – | 53%

Reference: PMC12394899 (RSC Medicinal Chemistry, 2025)
